The series deals with MS2 coat protein. Kind of series: apparent Kd, MS2 coat protein; higher = weaker binding; RNA-MaP array; FMN 200 µM where present. The essentials: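 The apparent Kd is reported as the median of filtered per-cluster binding-curve fits. To get these curves, designs transcribed by stalled E. coli RNA polymerase on Illumina sequencing-chip clusters were titrated with SNAP-549-labelled MS2 coat protein from 0.7 or 1.5 nM, doubling to 3 µM. Titrations were run without and then with constant ligand in 100 mM Tris-HCl pH 7.5, 80 mM KCl, 4 mM MgCl2, BSA, DTT, yeast tRNA and Tween-20, and green signal was normalised to red-channel RNA signal and control-cluster median Fmax.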

[1] abbreviates: designed as: OFF switch for flavin mononucleotide, no ligand.
Setting [2] is: ligand present: flavin mononucleotide, designed as: OFF switch for flavin mononucleotide.
Setting [3] is: designed as: ON switch for flavin mononucleotide, no ligand.
Where [4] appears, read: ligand present: flavin mononucleotide, designed as: ON switch for flavin mononucleotide.

The apparent Kd is the concentration giving half-maximal binding under the conditions of the assay.

“CCAUUUCAGUAAGGAUAUAUAAACAUGACGAUACAUGAGGAUCACCCAUGUGUAGAAGGUACUAAUACAUAUAAUGCAAUGCUC”: the “apparent Kd” value reads like this: under setting [1], 20.4 nM; under setting [2], 17.2 nM.
For “UGUCGGAGCAGAGGAUAUUACAUGAGGAUCACCCAUGUAUGAACCAAUAGCUGGAAACAGCAAUGUAAGAAGGCUGCUCAGACA”, in that order: 11.9 nM and 137 nM.
For “UGUCGGAGCAGAGGAUAUUACAUGAGGAUCACCCAUGUAUGAACCAAUAGCUGGACACAGCAAUGUAAGAAGGCUGCUCCGACA”, in that order: 11.4 nM and 133 nM.
The matching figures for “GGGCUGUCAGGAUAUCCCGGGUUUGGGUAAACCCGGGCCCGGGAGAAGGGACAUGAGGAUCACCCAUGUGGCCC”: 32.1 nM and 31.8 nM.
“AAACCACAUGAGGAUCACCCAUGUAAAAAUAUGGGAGGAUAUCGGAAUAAAAUAAAGAAACGAGAAGGCCUAAAAA”: the “apparent Kd” value by setting is: under setting [3], 153 nM; under setting [4], 35.9 nM.
Consider “UACGGACAUGAGGAUCACCCAUGUGAGGAUAUCGGUACCGAUAGCAUAAUCUACUCGGCGAGAAGGCACAGCGU”, for which the “apparent Kd” value under setting [1] is 30.7 nM and the “apparent Kd” value under setting [2] came to 40.1 nM.
For “CAGUACUGAGGAUAUACAUGAGGAUCACCCAUGUGUUCCUUGUAGGAUAUGCGCAAAAGUAGAAGGCAGAAGGAGAUGUGCCUA”, in that order: 6.59 nM and 6.3 nM.
Regarding “GCCAUCGCAUGAGGAUAUGCUCCGGUUUCCGGAGCAGAAGGCGUGUCAUAAGACAUGAGGAUCACCCAUGUAGCUAAGAUGGCA”, the “apparent Kd” value came to 249 nM under setting [3] and 10.8 nM under setting [4].
For “AUAAAGCGUGCUACGCAAAAUAACGCAGAAGGCCAACAUGAGGAUCACCCAUGUAAAAGAAAGAUGGAGGAUAUGCGGUUUGGC”, in that order: 46.6 nM and 5.74 nM.
For “GCCAUCGCAUGAGGAUAUGGUCAGGUUUCCUGACCAGAAGGCAUGUCAUAAGACAUGAGGAUCACCCAUGUAGUUAAGAUGGCA”, in that order: 717 nM and 48.4 nM.
With “AUCAGCUCGUCAGGAUAUACGUCACUGCGUCAGCAGUGAGGUAAGAUCACAUGAGGAUCACCCAUGUAGAAGGGACGAGCUGAU”, the “apparent Kd” value was found to be 6.09 nM under setting [1] and 13.2 nM under setting [2].
For “GGAUAGGACAGAGGAUAUACGUGCUAGAGAUACUAGCAAAAUUUCCACACAUGAGGAUCACCCAUGUAGAAGGCUGUCCUAUCG”, the “apparent Kd” value under setting [2] was 7.57 nM.
Take “CAUCCACGGUAGAAGGGACUAGGCACAUGAGGAUCACCCAUGUCCUUUCCCAACUUGUGCCGCGGUCAGGAUAUACCGGGUCGG”: the “apparent Kd” value worked out at 12.5 nM under setting [1] and 20 nM under setting [2].
For “CGUGCUAUGUAGAAGGCAGAAAAGAUUCAGAUCUGAGGAUAUACAUGAGGAUCACCCAUGUUAUGCACCAGCACGAGAGUGCAC”, in that order: 6.69 nM and 7.03 nM.
Take “UUCGUGCAGCUUUGCUGUACGAGUACAUGAGGAUCACCCAUGUAGGAUAUGGUACGCUUUGCGUGCUAGAAGGAUAUGUGUAGC”: the “apparent Kd” value was determined as 33 nM under setting [1] and 37 nM under setting [2].
The matching figures for “AGCAUGUAAGGAUAUGCAAGUGGCACGGAUAGUACCAGAAAGCAGAAGGUACAUGAGGAUCACCCAUGUGCUCC”: 26.8 nM and 94.9 nM.
The matching figures for “GAAUGCCUGUCGAUGCUCGACAUGAGGAUCACCCAUGUAUAGCAGGAUAUGCAGAACUGACUCGUGCAGAAGGGCUAUACCUAA”: 18.8 nM and 47.7 nM.
With “CGGCGCUGUCGAGAGGAUAUGCGGUGAUGGACAUGAGGAUCACCCAUGUUAGCGAUAGCAUCACGGUAGAAGGCUCUACGGCCUG”, the “apparent Kd” value under setting [3] was determined as 112 nM and the “apparent Kd” value under setting [4] amounted to 15.6 nM.
For “UUACAUACAAAUGUACAUGAGGAUCACCCAUGUUUGUUGGGAAGAAGGGUAACAGUACUACACAUACAGGAUAUUUCACAAAUA”, the “apparent Kd” value came out at 54 nM under setting [3] and 34 nM under setting [4].
Turning to “GCCAUCGCGUGAGGAUAUGCUCCGGUUUCCGGAGCAGAAGGCAUGUCAUUAGACAUGAGGAUCACCCAUGUAGUUAAGAUGGCA”, the “apparent Kd” value by setting is: under setting [3], 562 nM; under setting [4], 18.2 nM.

These data come from the EternaBench riboswitch data.
